Source: PMC9380907 (Analytica Chimica Acta, 2022)

Key:
Format in all cases: binding
[1] = ITC with heparin; conditions: 25 °C, 10 mM PBS pH 7.4
Summary of the method: (§1)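 MicroCal ITC200 titrations at 25 °C: 38 consecutive injections at intervals of at least 120 s. All solutions were degassed beforehand. Heats of dilution, measured by titrating beyond saturation, were subtracted from each data set.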

[2] = Cu; conditions: SWV, n = 3
Summary of the method: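 Au slides were cleaned by sonication in 20 wt% ethanolamine at about 50 °C, then dipped briefly in piranha. Probe 1 (2.5 μM) with 5 mM TCEP in 10 mM PBS pH 7.4 was assembled at 4 °C for 16 h, then backfilled with 1 mM 9-mercaptononanol for 3 h at RT. Cu was loaded with 10 μM CuCl2 for 30 min at RT. Cathepsin B was in 25 mM MES pH 5.0 and incubated at 37 °C. SWV was run in N2-purged 10 mM PBS pH 7.4 (SCE, Pt counter), with at least three independent repeats.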

[3] = system: TGF; test: ITC of probe 2 with TGF; conditions: 25 °C
Summary of the method: as §1

[4] = ITC of probe 2 with the label; conditions: 25 °C, 10 mM PBS pH 7.4, 0.5 mM probe 2 into 0.05 mM label
Summary of the method: as §1

Substance: TGF beta 1: transforming growth factor-beta 1, from R&D system
- Interaction with heparin [1]: weak interactions with heparin

Substance: 11-Mercaptoundecanoic acid (MUA)K-DAHKI-(ARKKAAKA)3VLVLVLVL [probe 1]
- Binding with Cu II ion ([2]; surface immobilized probe 1, after cleavage by target enzyme (33 nM)): completely abolish the binding
- Binding with Cu II ion ([2]; surface immobilized probe 1, before enzyme cleavage): relatively strong binding

Substance: (MUA)K–FSHF-(ARKKAAKA)3VLVLVLVL [probe 2]
- Binding to target TGF ([3]; 10 mM PBS pH 7.4, 0.5 mM probe 2 into 0.05 mM TGF): bind strongly
- Binding with target TGF relative to label ([3]; 10 mM PBS pH 7.4, comparison with label): stronger
- Binding to label [4]: bind strongly
